From PubChem
This is a sample that favours compounds with a hit; in the whole collection about 3% have one here.
ABHD5-PLIN5 inh: ABHD5-PLIN5 interaction inhibitors, primary screen, cell lysate, split luciferase complementation, luminescence; inhibition, % at 4 µM; 0.78% of 360,000 active; AID 602281, 2012; Perilipin-5 (Homo sapiens) + 1-acylglycerol-3-phosphate O-acyltransferase ABHD5 (Homo …; Split G. princeps luciferase complementation, 4 h;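 active = inhibition above the mean inhibition across every tested compound plus 3 SD, cut at about 22% in these data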;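 note: 0% = DMSO only wells and the 100% control is not disclosed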
Beta2AR agonist: beta2AR agonists driving receptor internalization, primary screen, cell-based, FAP fluorogen, flow cytometry. 0.43% of 340,000 active. Beta-2 adrenergic receptor (Homo sapiens), P07550. Am2.2-beta2AR cells. response, % (concentration not given with the values). AID 504454, 2011;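 active = response above a set limit, near 3 SD of response in nonfluorescent compounds, cut at about 42% in these data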
Target sequence (P07550 whole entry, looked up): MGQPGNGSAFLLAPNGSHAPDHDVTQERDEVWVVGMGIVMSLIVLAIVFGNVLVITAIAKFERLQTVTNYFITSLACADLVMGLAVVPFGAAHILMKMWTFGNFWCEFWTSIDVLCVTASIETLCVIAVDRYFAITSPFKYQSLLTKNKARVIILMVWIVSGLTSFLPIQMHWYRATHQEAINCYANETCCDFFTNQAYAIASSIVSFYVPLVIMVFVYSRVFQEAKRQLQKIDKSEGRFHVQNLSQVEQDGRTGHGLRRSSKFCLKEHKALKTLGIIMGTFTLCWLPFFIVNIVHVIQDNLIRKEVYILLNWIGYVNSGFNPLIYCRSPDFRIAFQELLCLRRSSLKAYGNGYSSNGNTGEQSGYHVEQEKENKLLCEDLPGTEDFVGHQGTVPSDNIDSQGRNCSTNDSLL
PfG6PD inh: PfG6PD enzyme inhibitors, primary screen, biochemical, fluorescence intensity, uHTS | glucose-6-phosphate dehydrogenase-6-phosphogluconolactonase (Plasmodium falciparum 3D7) | PfGluPho enzyme, NADPH resazurin-diaphorase fluorescence | inhibition, % at 20 µM | 0.78% of 350,000 active;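 active = inhibition reaching at least a set limit at 20 µM in the primary screen, cut at about 59% in these data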;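 note: 0% = DMSO wells with substrate and 100% = DMSO wells lacking glucose-6-phosphate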
MC4R antagonist: MC4R antagonists of cAMP signaling, primary screen, cell-based, TR-FRET, antagonist arm of biased-ligand search | Melanocortin receptor 4 (Homo sapiens), P32245 | MC4R-expressing cells, MTII-stimulated cAMP, LANCE TR-FRET | inhibition, % at 6.5 µM | 0.48% of 360,000 active | AID 540295, 2011;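 active = inhibition above its plate's cutoff, the mean of tested wells on that plate plus 3 SD, cut at about 29% in these data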;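 note: 0% = Melanotan II alone and 100% = Melanotan II plus saturating MCL0020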
Target sequence (P32245 whole entry, looked up): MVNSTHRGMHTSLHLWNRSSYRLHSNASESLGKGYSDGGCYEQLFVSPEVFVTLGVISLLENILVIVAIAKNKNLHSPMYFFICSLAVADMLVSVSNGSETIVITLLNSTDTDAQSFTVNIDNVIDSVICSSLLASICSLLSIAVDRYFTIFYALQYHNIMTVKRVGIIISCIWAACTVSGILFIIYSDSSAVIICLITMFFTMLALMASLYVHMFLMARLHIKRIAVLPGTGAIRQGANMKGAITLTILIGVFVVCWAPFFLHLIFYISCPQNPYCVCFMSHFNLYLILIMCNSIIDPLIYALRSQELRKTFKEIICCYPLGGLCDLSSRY
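system = U2OS cells with stable human MC4R expression | also added = Melanotan II challenge after compound preincubation | dosing = one concentration, 6.5 µM nominal | incubation = compound 30 min, challenge 1 h, detection 1 h | measured by = TR-FRET with Eu-cAMP and labeled anti-cAMP, 671 nm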
MC4R barr agon: MC4R agonists recruiting beta-arrestin, primary screen, cell-based, luminescence, agonist arm of biased-ligand search | Melanocortin receptor 4 (Homo sapiens), P32245 | U2OS MC4R beta-arrestin complementation; percent of melanotan II response, DMSO zero | activation, % at 8.9 µM | 0.98% of 360,000 active | AID 540308, 2011;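 active = activation above a per-plate cutoff, the mean activation of sample wells on that plate plus 3 SD, cut at about 8% in these data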
MC4R barr ag: MC4R beta-arrestin agonists, retest, confirmation, cell-based, luminescence, U2OS. shares compounds with MC4R barr agon. AID 602192, 2012. 31% of 2,400 active. activation, % at 8.9 µM. U2OS MC4R beta-arrestin recruitment; scaled DMSO 0%, Melanotan II 100%;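 active = mean activation across replicates above the hit cutoff set in the earlier primary screen, cut at about 8% in these data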
MOR DOR agonist: agonists of MOR-DOR heterodimerization, counter-screen for MC4R biased agonist project, cell-based, luminescence. U2OS PathHunter beta-arrestin, beta-gal luminescence; percent of deltorphin B response, DMSO zero. activation, % at 9.2 µM. shares compounds with MC4R barr agon. 5.8% of 2,400 active;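 active = mean activation across replicates exceeds the hit threshold derived in the earlier primary screen, cut at about 18% in these data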;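 note: 100% = deltorphin B at 0.9 µM final and 0% = DMSO alone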
* = called active by the depositor; / = not tested or not shown.

SMILES | ABHD5-PLIN5 inh | Beta2AR agonist | PfG6PD inh | MC4R antagonist | MC4R barr agon | MC4R barr ag | MOR DOR agonist
O=C(/C=C/c1cccc(F)c1)OCC(=O)N1CCc2ccccc21 | 14.0 | -2.4 | 9.9 | 8.3 | 28.1* | -0.2 | 3.2
Cc1ccc(C)c(S(=O)(=O)N2CCN(C(=O)C3CCN(c4ncnc5sc(C)c(C)c45)CC3)CC2)c1 | 2.0 | 17.0 | -2.7 | 8.5 | 1.6 | / | /
N#Cc1c(-c2ccccc2)nc(SCC(=O)NC2CCCCC2)[nH]c1=O | 2.0 | -6.3 | -16.1 | 24.3 | -3.9 | / | /
O=C1N/C(=C/c2cccn2-c2ccc(F)cc2)C(=O)N1Cc1ccccc1 | -0.2 | -14.3 | -2.1 | -12.1 | 10.3* | 2.6 | 3.5
COc1ccc(-c2cc(NC=O)c3ncc(-c4ccc(C(C)=O)cc4)n3c2)cc1OC | 2.0 | / | / | 7.6 | 11.2* | 9.0* | 3.3
O=C(Nc1ccc(OC(F)(F)F)cc1)c1cc(S(=O)(=O)N2CCCCC2)ccc1N1CCOCC1 | -9.5 | / | 19.0 | 4.7 | -1.1 | / | /
Cn1c(N)c(C(=O)CSc2n[nH]c(N)n2)c(=O)n(C)c1=O | 2.8 | 8.7 | -7.6 | 11.7 | 1.7 | / | /
Cc1ccc(C)c(N2CCN(CCCNC(=O)Cn3cccc3C(=O)c3ccccc3C)CC2)c1 | 18.0 | 21.7 | 14.8 | 8.7 | 12.0* | 13.6* | 15.2
O=C(O)CCc1ccc(-c2cccs2)n1Cc1ccco1 | 18.2 | 14.1 | -7.6 | 13.1 | -2.0 | / | /
CCOC(=O)c1c(CSc2ccccc2)n(C)c2cc(Br)c(OC)c(O)c12 | 5.0 | -8.4 | 6.9 | 1.0 | 1.2 | / | /
O=C(Nc1c(Cl)cccc1Cl)c1ccc(-c2ccccc2)cc1 | 2.1 | -2.5 | -0.1 | -1.2 | 20.5* | -1.1 | 11.5
COc1cc(C(=O)OCC(=O)NC(=O)NCc2ccccc2)ccc1OC(F)F | 15.6 | 2.6 | 8.5 | -2.9 | 9.7* | 3.2 | 7.8
CSc1ccc(CCNC(=O)CCc2nnc3ccc(N4CCC5(CC4)OCCO5)nn23)cc1 | 10.0 | 7.3 | -9.4 | 2.8 | -0.4 | / | /
COc1ccccc1NC(=O)c1oc2ccccc2c1NC(=O)C1CC1 | -4.8 | -11.8 | 5.3 | 12.5 | 10.1* | 2.5 | 2.7
CCOc1ccc(CC2S/C(=N/N=C/c3ccco3)NC2=O)cc1 (configuration not stated) | -1.7 | 0.5 | -8.8 | 9.8 | 13.6* | 4.7 | 4.8
Cc1cccc(OCc2nnc(SCC(=O)Nc3ncc(C)s3)o2)c1 | -31.2 | -1.2 | -18.9 | -3.8 | -1.5 | / | /
COc1ccc2oc(C(=O)OCC(=O)NCc3ccccc3OC)c(C)c2c1 | 1.0 | 3.7 | -5.3 | 10.8 | 21.0* | 8.0 | 5.8
CCCCN1C(=O)C(CC(=O)NCc2cccc3ccccc23)CC(C(=O)N2CCOCC2)=C1C (configuration not stated) | 9.5 | / | -5.8 | -1.7 | -0.8 | / | /
N/C(=N\c1nc2ccccc2o1)NC(=O)c1ccccc1 | -6.4 | 3.5 | 3.7 | 15.1 | 13.6* | 2.7 | 5.2
C/C(=N/NC(=O)CNC(=O)c1ccc2c(c1)OCO2)c1ccc2c(c1)CCCC2 | 6.0 | -2.7 | -14.2 | 4.2 | 11.7* | 1.5 | 4.2
C/C(=N\Nc1ccc(C)c(Cl)c1)c1ccncc1 | -0.1 | 4.9 | 45.7 | 14.3 | 0.1 | / | /
COc1cccc(-c2nc(NCc3cccnc3)c3ccccc3n2)c1O | -4.3 | -0.3 | 8.3 | 1.1 | 15.7* | 6.0 | 7.9
O=C(NCc1csc(-c2cccs2)n1)Nc1cccc(Cl)c1 | -5.0 | -4.4 | 11.9 | 0.1 | 9.8* | 3.3 | 6.4
COc1ccc(-c2sc3cc(OC)c(OC)cc3c2C#CCO)cc1 | -4.0 | 17.3 | 15.6 | 7.3 | 17.7* | 16.1* | 14.9
CCc1ccc(NC(=O)COc2ccc(/C=C(/C#N)c3nc4ccccc4[nH]3)cc2OC)cc1 | 5.7 | -0.4 | -23.5 | 0.7 | 69.4* | 17.1* | 23.4*
SMILES | ABHD5-PLIN5 inh | Beta2AR agonist | PfG6PD inh | MC4R antagonist | MC4R barr agon | MC4R barr ag | MOR DOR agonist
O=C(NCC1OCCc2ccccc21)c1cc(COc2ccc(F)cc2Cl)on1 (configuration not stated) | -1.8 | -7.1 | -5.6 | -1.3 | 14.5* | 5.8 | 7.5
O=C(NCc1ccc(F)cc1)C(c1ccccc1)c1ccccc1 | -0.4 | 1.6 | -0.2 | -0.6 | -0.8 | / | /
CCNc1ncnc2c1cnn2C1CCCCO1 (configuration not stated) | 1.7 | -0.6 | 5.3 | -3.5 | -2.5 | / | /
COc1ccccc1CNC(=O)COc1ccc(S(=O)(=O)N2CCOCC2)cc1C | -1.9 | -5.7 | 6.8 | 11.1 | -2.2 | / | /
COc1ccc(C(=O)C(CCCCC(CN(C)C)C(=O)c2ccc(OC)cc2)CN(C)C)cc1 (configuration not stated) | 3.4 | -4.3 | -0.2 | -4.8 | 0.3 | / | /
Fc1cccc(Cc2c(-c3ccccc3)nc3c4ccccc4ccn23)c1 | -1.2 | / | / | / | / | / | /
CSCCC(NS(=O)(=O)c1ccc(Cl)cc1)C(=O)OCC(=O)c1c(C)[nH]c2ccccc12 (configuration not stated) | 14.3 | 3.6 | 9.4 | -11.1 | 11.5* | 3.0 | 9.2
COc1ccc(-c2noc(CCC(=O)Nc3cccc(C(=O)NC4CC4)c3)n2)cc1OC | 3.9 | / | -9.9 | 10.5 | 0.4 | / | /
CCN1CCN(c2ccc(S(=O)(=O)N3CCOCC3)cc2NC(=O)/C=C/c2ccc([N+](=O)[O-])cc2)CC1 | 9.8 | 18.4 | 11.4 | 7.6 | 0.0 | / | /
O=C(/C=C/c1ccc(Cl)cc1)Nc1ccccc1N1CCOCC1 | -10.4 | -8.0 | 2.9 | 2.3 | 9.7* | 3.4 | 2.4
COc1ccc(C2Nc3cc(OC)ccc3-n3cccc32)cc1 (configuration not stated) | 9.2 | 13.4 | 0.4 | 2.4 | 3.4 | / | /
O=c1cc(CSc2ccccn2)c2ccccc2[nH]1 | -2.5 | -7.0 | 18.5 | 1.7 | -1.3 | / | /
COC(=O)c1cccc(NC(=O)c2nn(C(C)C)c(=O)c3ccccc23)c1 | -2.8 | 5.7 | -9.1 | 3.0 | 13.8* | 0.0 | 3.3
Cc1ccc(NC(=O)c2ccc(N/N=C/c3cccc(O)c3)c([N+](=O)[O-])c2)cc1 | 2.0 | 7.1 | 2.7 | -7.6 | 9.9* | 4.5 | 15.2
